From article PMC3832139 (Cancer chemotherapy and pharmacology, 2013)
pIC50: −log10 of the molar value. Like-named read-outs stand apart in the source and are kept apart here. One block for each compound: values may come before it.

How the values were obtained:
[1] = system: MM.1R cells; assay: MTT cytotoxicity assay; assay type: cell-based, human
[2] = system: RPMI 8226 cells; assay: MTT cytotoxicity assay; assay type: cell-based; settings: Homo sapiens, RPMI-8226, 48 h, read-out: IC50 (cytotoxicity, MTT)
[3] = system: phospho-AKT in CD138+ MM cells; assay: Phospho-AKT flow cytometry of patient bone marrow CD138+ MM cells; assay type: in vivo, human; settings: patient 002 CD138+ cells before dosing, 10 μM ex vivo, 30 minutes
[4] = system: MM.1S and MM.1R cells; assay: Western blot of signaling pathways; assay type: cell-based, human; settings: for phospho-p70 S6 kinase: MM.1R cells, data not shown; for phosphorylation of AKT, MDM2, and ERK: MM.1S and MM.1R cells, 10 μM
[5] = Prodrug cleavage and preclinical pharmacokinetics; assay type: in vitro ADME
[6] = system: p110β; settings: cited from earlier work
[7] = system: p110γ; settings: cited from earlier work
[8] = system: p110δ; settings: cited from earlier work
[9] = Solubility
[10] = system: MM.1S cells; assay: MTT cytotoxicity assay; settings: read-out: IC50 (cytotoxicity, MTT)
[11] = Pharmacokinetics in MM patients, Phase I study of SF1126; settings: MM patients given SF1126 infusion, dose levels 90–570 mg/m^2
[12] = system: MM.1S cells; assay: Cleaved caspase-3 immunocytochemistry; assay type: cell-based, human; settings: for cells positive for cleaved caspase-3: one hour, non-treated 5.9%
[13] = system: MM.1R cells; assay: Cleaved caspase-3 immunocytochemistry; assay type: cell-based, human
[14] = system: MM.1R xenografts; assay type: in vivo, mouse
[15] = system: MM.1R xenografts; assay: Immunohistochemistry of MM.1R tumors; assay type: in vivo, mouse; settings: 50 mg/kg s.c. 3 times weekly
Procedure, shortened: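 Mice bearing s.c. MM.1R flank xenografts (randomized at 100–125 mm³) got test compound 50 mg/kg s.c. or acidified sterile water vehicle, 3 times weekly for 3 weeks. Frozen 4 μm tumor sections were stained with rat anti-mouse CD31; paraffin 5 μm sections were stained overnight with anti-PCNA (PC10). HRP streptavidin-biotin, hematoxylin counterstain, mouse IgG negative control. PCNA labeling index: % positive nuclei over 500 cells, ten 40x fields; SD, n=8.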

[16] = system: HIF-1α in MM.1R cells; assay: Hypoxic HIF-1α stabilization, Western blot; assay type: cell-based, human; settings: 1% oxygen, 4 hours
[17] = system: HIF-1α in RPMI 8226 cells; assay: Hypoxic HIF-1α stabilization, Western blot; assay type: cell-based, human; settings: RPMI 8226, 1% oxygen, 4 hours, 20 and 40 μM
[18] = human, in vivo
[19] = relapsed or refractory MM patients, Phase I
[20] = cited from earlier work

solubility [9]: only soluble in 100% DMSO
t1/2 of active SF1126 hydrolysis product [11]: 1.1 to 1.5 h
Compound: O=c1cc(N2CCOCC2)oc2c(-c3ccccc3)cccc12 [LY294002]
pIC50 ([1]; Homo sapiens, 48 h, read-out: IC50 (cytotoxicity, MTT)): 5.04
endogenous downstream AKT phosphorylation, ex vivo treatment [3]: did not suppress
phospho-p70 S6 kinase [4]: decreased
phosphorylation of AKT, MDM2, and ERK [4]: significantly decreased
plasma half-life [5]: does not have a measurable plasma half-life
pIC50 ([10]; Homo sapiens, MM1.S, 48 h): 5.14

Compound: N=C(N)NCCC[C@H](NC(=O)CCC(=O)OC[N+]1(c2cc(=O)c3cccc(-c4ccccc4)c3o2)CCOCC1)C(=O)NCC(=O)N[C@@H](CC(=O)O)C(=O)N[C@@H](CO)C(=O)[O-] [SF1126]
pIC50 ([1]; read-out: IC50 (cytotoxicity, MTT), 48 hours, sigmoidal dose-response fit): 4.93
increase in cleaved caspase-3 over non-treated cells ([12]; 5 μM): 1.4 fold
cells positive for cleaved caspase-3 ([12]; 5 μM): 8.3%
increase in cleaved caspase-3 over non-treated cells ([12]; 50 μM): 1.9 fold
cells positive for cleaved caspase-3 ([12]; 50 μM): 11.4%
increase in caspase 3 cleavage ([13]; 5 μM): 3 fold
increase in caspase 3 cleavage ([13]; 50 μM): 2.7 fold
mean tumor volume relative to controls (fold less) ([14]; 50 mg/kg s.c. 3 times weekly for 3 weeks, by 34 days): approximately eightfold
untoward effects in mice ([14]; mouse, in vivo): No untoward effects
PCNA-positive proliferating cells (labeling index) ([15]; controls 25%, n=8, p<0.02): 7%
CD31 microvessel density ([15]; n=8, p<0.007): striking decrease
expression of survivin [4]: not affected
phospho-p70 S6 kinase [4]: decreased
phosphorylation of AKT, MDM2, and ERK [4]: significantly decreased
HIF-1α accumulation under hypoxic conditions [16]: blocked
HIF-1α expression under hypoxic conditions [17]: abrogated
clearance of SF1126 [18]: rapidly cleared post-infusion
effect on disease progression [19]: did not appear to modify disease progression
pIC50 ([10]; MM.1S, 48 hours, sigmoidal dose-response fit): 5.05

Compound: RADS [SF1326]
rate of cleavage to SF1101 [20]: same rate as SF1126
